FXIIa inh: inhibitors of human coagulation factor XIIa. inhibition, % at 5 µM. P00748. AID 800. 0.3% of 220,000 active. purified FXIIa, Boc-QGR-AMC fluorogenic substrate, 2 h; in the data active means inhibition above about 40%;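 further: 0% = enzyme with no compound and 100% = blank without enzyme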
hK5 inh: inhibitors of human kallikrein 5; 0.59% of 210,000 active; recombinant hK5, fluorogenic AMC substrate cleavage; AID 873; Q9Y337; inhibition, % at 5 µM;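 active means inhibition of 40% or more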;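 further: 0% = enzyme controls without compound and 100% = no-enzyme blanks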
Wee1 degr inh: blocks degradation of human Wee1 kinase | HeLa Luc-Wee1K328M stability, luciferase luminescence; 100% = proteasome inhibitor MG132 effect | reporter increase, % at 5 µM | 1.2% of 220,000 active | AID 1321;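 active means activation above the mean of all tested compounds plus 3 SD, set per screening run, cut at about 8.8% in these data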;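 further: cells exposed to compound for 20 h before luminescence read; 0% = DMSO alone and 100% = MG132 at 30 µM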
Target sequence (P30291 whole entry K328M): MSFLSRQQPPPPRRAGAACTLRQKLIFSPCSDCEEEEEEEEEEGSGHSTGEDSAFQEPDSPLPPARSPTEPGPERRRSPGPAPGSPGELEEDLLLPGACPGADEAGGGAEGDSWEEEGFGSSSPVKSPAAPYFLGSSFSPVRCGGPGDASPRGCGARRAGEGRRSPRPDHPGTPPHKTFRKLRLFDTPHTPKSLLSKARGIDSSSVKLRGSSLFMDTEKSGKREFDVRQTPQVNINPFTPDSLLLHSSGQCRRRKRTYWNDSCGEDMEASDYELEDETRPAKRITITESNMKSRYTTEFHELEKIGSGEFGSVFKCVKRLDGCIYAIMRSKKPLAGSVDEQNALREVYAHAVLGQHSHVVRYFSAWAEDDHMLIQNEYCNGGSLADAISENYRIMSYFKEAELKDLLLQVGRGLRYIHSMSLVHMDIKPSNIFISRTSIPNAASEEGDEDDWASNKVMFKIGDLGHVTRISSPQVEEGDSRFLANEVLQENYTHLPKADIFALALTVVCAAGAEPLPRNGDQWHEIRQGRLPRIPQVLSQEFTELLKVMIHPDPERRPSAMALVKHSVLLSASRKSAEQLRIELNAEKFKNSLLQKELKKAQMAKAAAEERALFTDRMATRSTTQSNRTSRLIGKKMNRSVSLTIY
FXIa inh: factor XIa (human) inhibition. inhibition, % at 5 µM. purified FXIa, Boc-Glu-Ala-Arg-AMC fluorogenic substrate. AID 798. P03951. 0.14% of 220,000 active;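 active means inhibition of at least 40%; inactive means inhibition below 40%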;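 further: fluorescence of freed AMC excited at 355 nm; 0% = enzyme without compound and 100% = no enzyme blank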
Thrombin inh: inhibitors of human thrombin | P00734 | alpha-thrombin, Boc-VPR-AMC fluorogenic substrate cleavage | inhibition, % at 5 µM | 0.26% of 220,000 active;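 active means inhibition at or above 40%; inactive means inhibition below 40%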;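 further: 0% = enzyme with no compound and 100% = wells without enzyme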
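System – human alpha-thrombin · Medium – pH 7.5 Tris (50 mM) with NaCl 150 mM, Tween 20 0.05% · Compound – single-point dosing at 5 µM, 0.2% DMSO · Incubation – enzyme reaction carried out at room temperature · Technique – fluorescence of released AMC, ex 355 nm, em 460 nm · Read-out basis – % inhibition of thrombin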
The depositor's hits bear a star; · = no result given. This is a sample that favours compounds with a hit; in the whole collection about 2.2% have one here.

SMILES | FXIIa inh | hK5 inh | Wee1 degr inh | FXIa inh | Thrombin inh
CCOC(=O)C(Cc1ccc(O)cc1)NC(=O)CNC(=O)C1CCCN1C(=O)OC(C)(C)C (stereo not given) | 7 | · | 0 | 0 | 3
C(=N\Nc1nccc(-c2cccnc2)n1)/c1ccccc1 | 1 | 1 | 0 | -1 | -5
CC(C)(C)N=C1C([N+](=O)[O-])=CC=C2C1=NC1(CCCCC1)N2O | 13 | -1 | -2 | 9 | 3
O=C(O)c1cccc(COc2ccccc2Cl)c1 | -1 | 4 | · | 0 | -8
O=C(O)c1ccc(NCc2nc3ccccc3n2Cc2ccccc2)cc1 | 101* | 27 | -2 | 24 | 18
COc1cccc(CC(NC(C)=O)C(=O)NC2CCN(c3nc(C)cc(C)c3C#N)CC2)c1 (stereo not given) | 9 | -22 | 0 | 5 | -3
CCn1c(-c2c(Cl)c(C)nn2C)n[nH]c1=S | 17 | 55* | -3 | 0 | 16
O=C(CSc1cccs1)Nc1ccc(Cl)cc1 | 13 | 19 | 10* | 4 | 6
N=c1n(CC(=O)c2ccc(Br)s2)c2ccccc2n1Cc1ccccc1 | 10 | 3 | 10* | 4 | 0
O=C(CC1S/C(=N/N=C/c2c[nH]c3ccccc23)NC1=O)Nc1ccccc1 (stereo not given) | -5 | -13 | -3 | -2 | -10
Cc1ccccc1-n1cnc2cc(NCc3cccs3)ccc21 | 19 | 40* | -1 | 12 | 41*
Brc1ccc(-c2csc(N3CCOCC3)n2)cc1 | 7 | -12 | 5 | 0 | 6
CC(C)Nc1nc(SC(C)C(=O)Nc2ccccc2)nc(N(C)C)n1 (stereo not given) | 3 | -9 | 10* | -3 | 5
Cc1ccc(-c2nnn(C/C(N)=N/O)n2)cc1 | 11 | 2 | 0 | -1 | 1
CCOc1ccc(Oc2ccccc2NC(=O)CCNC(C)=O)cc1 | 5 | -14 | 1 | -2 | 0
O=C(c1ccc(-c2ccc([N+](=O)[O-])cc2)o1)N1CCCCC1 | 25 | 19 | -3 | 22 | 61*
O=C(Oc1nsnc1N1CCCCC1)N1CCOCC1 | 15 | 3 | 8.9* | 9 | 7
O=C(Cc1c[nH]c2ccccc12)NCc1ccc(Cl)cc1Cl | 6 | -17 | 0 | -18 | -5
O=C(N/N=C1/SCC(=O)N1Cc1ccco1)c1ccccc1F | 11 | 7 | 2 | 3 | -5
COc1ccc(/C=C/C(=O)N2CCN(S(=O)(=O)/C=C/c3ccccc3)CC2)cc1OC | 2 | -37 | 1 | 3 | -7
C/C=C/C(=O)N1CC2(CC(c3cccc(NC(=O)CCCCC)c3)=NO2)C[C@H]1C(N)=O (stereo not given in full) | 0 | -2 | · | -2 | -5
CC(C)N1CC(O)=C(c2nc3ccccc3[nH]2)C1=N | 12 | -23 | -2 | 17 | 0
Cc1cc(C(=O)Nc2ccc(N3CCOCC3)cc2)c2ccccc2n1 | 44* | 1 | 2 | 11 | 0
NS(=O)(=O)c1cc2c(cc1C(F)(F)F)NC(Cc1ccccc1)NS2(=O)=O (stereo not given) | 7 | -12 | 10* | 1 | -2
COc1cc(-c2nc(N)n[nH]2)cc(OC)c1OC | 3 | 4 | 9.6* | 6 | 3
SMILES | FXIIa inh | hK5 inh | Wee1 degr inh | FXIa inh | Thrombin inh
CCc1ccccc1NC(=O)N1CCC(NC(=O)C(Cc2ccccc2)NC(C)=O)CC1 (stereo not given) | 8 | 0 | -5 | -4 | -4
COc1cc(NC(=O)COC(=O)/C=C/c2ccccc2Cl)cc(OC)c1 | 12 | -13 | 9.0* | 7 | -9
COc1ccccc1N1CCN(C(=O)/C=C/c2ccco2)CC1 | 2 | -11 | -2 | 1 | -4
CCOC(=O)N1CCC(N2C(=O)c3ccccc3C2Nc2ccc(S(=O)(=O)N3CCOCC3)cc2)CC1 (stereo not given) | 7 | · | -3 | -3 | -5
CN1C2CCC1CC(NC(=O)CSc1ccc(C(C)(C)C)cc1)C2 (stereo not given) | 3 | 3 | 9.6* | 7 | -2
Cn1c(=O)n(C)c2cc(NC(=O)c3ccccc3[N+](=O)[O-])c(Br)cc21 | 13 | 2 | 0 | 0 | 4
Cc1sc2ncnc(NC3CCN(Cc4ccccc4)CC3)c2c1C | -1 | -5 | 0 | -3 | -4
COC(=O)C(CC(C)C)NC(=O)/C=C/c1ccc(Cl)cc1 (stereo not given) | 0 | -11 | 1 | -1 | -9
O=C(/C=C/c1ccccc1Cl)Nc1ccccc1 | 3 | -13 | 9.3* | -10 | -7
Cc1occc1C(=O)NC(C)CCc1ccccc1 (stereo not given) | 2 | 2 | 1 | 1 | -2
CC1CCCC(NC(=O)COC(=O)CN2C(=O)C3CCCCC3C2=O)C1C (stereo not given) | 8 | -8 | -3 | 4 | -11
CCOc1ccc(N(C(C)=O)c2nc(C)cc(C)c2C#N)cc1 | 22 | 52* | -1 | 19 | 27
CS(=O)(=O)N1CCN=C1SCc1ccc([N+](=O)[O-])cc1 | 0 | -8 | 9.1* | -3 | 1
COc1ccc(/C=C/c2c([N+](=O)[O-])c(=O)n(C)c(=O)n2C)cc1OC | 7 | -3 | 1 | -1 | 1
COc1cnn(-c2cc(Oc3ccc(C)cc3)ncn2)c(=O)c1Cl | -4 | 3 | 2 | 3 | -19
CC(C)(C)CC(=O)Nc1ccccc1N1CCN(c2ccccc2)CC1 | 8 | -3 | 11* | -2 | 2
COc1ccc(NC(=O)/C(Cl)=C(/Cl)S(=O)(=O)Cc2ccccc2)cn1 | 9 | 13 | 4 | 16 | 11
CCN(CC)CCCN(Cc1cc2cc(OC)c(OC)cc2[nH]c1=O)C(=O)Nc1ccccc1 | 10 | -21 | 9.9* | -1 | -3
CCOC(=O)c1cn(Cc2ccccc2)nn1 | 50* | -5 | 2 | 36 | -6
O=C(O)c1ccccc1C(=O)Nc1cccc([N+](=O)[O-])c1 | 6 | -2 | 5 | 1 | -5
Cc1nn(-c2ccccc2)c(Cl)c1/C=C1\SC(=S)N(C)C1=O | 11 | -5 | 15* | 10 | -1
Cc1ccccc1NS(=O)(=O)c1ccc(N2CCCC2=O)cc1 | 8 | 0 | 10* | 0 | 1
O=C(O)c1ccc(NCCC2=CCCCC2)c([N+](=O)[O-])c1 | 5 | 0 | 0 | 4 | -3
CCOc1ccc(Br)cc1-c1noc(-c2cccs2)n1 | 11 | 48* | -1 | -5 | 7
N=C(N)c1ccc(OCCCCCOc2ccc(C(=N)N)cc2)cc1 | 46* | -1 | -4 | 10 | 25
COc1ccc(-c2nn(-c3ccccc3)cc2/C=N/n2cnnc2)cc1OC | -4 | -16 | 9.3* | 4 | -1
COc1ccccc1N1CCN(C(=O)c2ccc(CS(=O)(=O)c3ccccc3OC)o2)CC1 | -16 | -22 | 9.8* | -11 | -10
CC(Sc1ccc2c(c1)OCCO2)C(=O)Nc1ccc(N2CCOCC2)cc1 (stereo not given) | 11 | 3 | 5 | 3 | -3
CN(C)S(=O)(=O)c1ccc(C(=O)Oc2cc(=O)[nH]c3ccccc23)cc1 | 27 | 12 | -2 | 10 | 40*
O=c1c2ccccc2c2c(O)nc(-c3ccccc3)n2n1Cc1ccccc1 | 5 | 15 | 2 | -5 | -2

Compound activity from PubChem.
